According to article PMC5421726 (Clinical and Translational Science, 2017):
Values belong to the compound of their own block, whether it stands above or below them.

Legend:
[1] = test system: HbA1c; assay: PK/PD model relating tPDE4i to HbA1c in db/db mice; assay type: in vivo
Summary of the method: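 Once-daily dosing of db/db mice for 28 days: test compound at 1, 3 or 10 mg/kg/day, reference PDE4 inhibitor at 0.3, 1 or 3 mg/kg/day, its N-oxide metabolite at 3 mg/kg/day, vehicle 4% methocel. HbA1c read on days -1, 14 and 28. Emax model links HbA1c rise over time to individual tPDE4i. Fit by nonlinear mixed-effects modelling with FOCE-interaction; checked by visual predictive check (200 simulations).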

[2] = test system: PDE4; assay: Total PDE4 inhibition; assay type: in vivo; settings: db/db mice, geometric mean; for Complete tPDE4i: roflumilast + roflumilast N-oxide
[3] = test system: diabetic mouse model; settings: cited from earlier work
[4] = Unbound fraction in mouse plasma in vitro; assay type: in vitro ADME
[5] = test system: HbA1c; settings: clinical setting; cited from earlier work
[6] = Population pharmacokinetic analysis in db/db mice; assay type: in vivo; settings: after roflumilast-N-oxide dosing
[7] = roflumilast N-oxide 3 mg/kg/day

Structure (SMILES): O=C(Nc1c(Cl)c[n+]([O-])cc1Cl)c1ccc(OC(F)F)c(OCC2CC2)c1 [roflumilast(‐N‐oxide)]
PDE50 (tPDE4i leading to half-maximum effect on HbA1c) ([1]; final PK/PD model estimate, 28 days): 27.1

fraction unbound [4]: 0.037
Structure (SMILES): O=C(Nc1c(Cl)cncc1Cl)c1ccc(OC(F)F)c(OCC2CC2)c1 [roflumilast]
tPDE4irof ([2]; roflumilast 0.3 mg/kg/day): 0.744
tPDE4irofNO ([2]; roflumilast 0.3 mg/kg/day): 0.731
Complete tPDE4i ([2]; roflumilast 0.3 mg/kg/day): 1.49
tPDE4irof ([2]; roflumilast 1 mg/kg/day): 2.23
tPDE4irofNO ([2]; roflumilast 1 mg/kg/day): 2.31
tPDE4irof ([2]; roflumilast 3 mg/kg/day): 6.56
tPDE4irofNO ([2]; roflumilast 3 mg/kg/day): 7.18
Complete tPDE4i ([2]; roflumilast 3 mg/kg/day): 13.8
Antidiabetic efficacy [3]: significant antidiabetic efficacy
Dose required to reach half-maximum effect on HbA1c ([1]; calculated from PDE50): 5.9 mg/kg
HbA1c levels [5]: significantly reduced

Structure (SMILES): O=C(Nc1c(Cl)c[n+]([O-])cc1Cl)c1ccc(OC(F)F)c(OCC2CC2)c1 [roflumilast‐N‐oxide]
Exposure of roflumilast relative to roflumilast-N-oxide [6]: 2.6 % of roflumilast‐N‐oxide
Apparent roflumilast clearance ([6]; two-compartment model): 41.8 L/h
Apparent roflumilast-N-oxide clearance ([6]; two-compartment model): 1.09 L/h
tPDE4irof [2, 7]: 0.375
tPDE4irofNO [2, 7]: 22.1
Complete tPDE4i [2, 7]: 22.5
